Results published in ChEMBL document CHEMBL1806443, “Novel imidazo[4,5-b]pyridine and triaza-benzo[c]fluorene derivatives: synthesis, antiproliferative activity and DNA binding studies” (Eur J Med Chem, 2011).
Each block holds one molecule with its values, some of them ahead of it. Calls of active or inactive are those of the source. The calls are words filed in the database; no cut-off is given here.

Legend:
SK-BR-3 [1] = test: Cell cycle arrest in human SKBR3 cells assessed as accumulation at S phase at 5 uM after 48 hrs by propidium iodide staining based flow cytometeric analysis (reference value: 40.6 +/- 4.9%); type: functional
SK-BR-3 [2] = test: Cell cycle arrest in human SKBR3 cells assessed as accumulation at S phase at 50 uM after 24 hrs by propidium iodide staining based flow cytometeric analysis (reference value: 39.9 +/- 1.5%); type: functional
SK-BR-3 [3] = test: Cell cycle arrest in human SKBR3 cells assessed as accumulation at S phase at 10 uM after 24 hrs by propidium iodide staining based flow cytometeric analysis (reference value: 39.9 +/- 1.5%); type: functional
SK-BR-3 [4] = test: Cell cycle arrest in human SKBR3 cells assessed as accumulation at S phase at 5 uM after 24 hrs by propidium iodide staining based flow cytometeric analysis (reference value: 39.9 +/- 1.5%); type: functional
SK-BR-3 [5] = test: Cell cycle arrest in human SKBR3 cells assessed as accumulation at G1 phase at 50 uM after 48 hrs by propidium iodide staining based flow cytometeric analysis (reference value: 24.7 +/- 1.9%); type: functional
SK-BR-3 [6] = test: Cell cycle arrest in human SKBR3 cells assessed as accumulation at G1 phase at 10 uM after 48 hrs by propidium iodide staining based flow cytometeric analysis (reference value: 24.7 +/- 1.9%); type: functional
SK-BR-3 [7] = test: Cell cycle arrest in human SKBR3 cells assessed as accumulation at G1 phase at 5 uM after 48 hrs by propidium iodide staining based flow cytometeric analysis (reference value: 24.7 +/- 1.9%); type: functional
SK-BR-3 [8] = test: Cell cycle arrest in human SKBR3 cells assessed as accumulation at G1 phase at 50 uM after 24 hrs by propidium iodide staining based flow cytometeric analysis (reference value: 39.5 +/- 1.1%); type: functional
SK-BR-3 [9] = test: Cell cycle arrest in human SKBR3 cells assessed as accumulation at G1 phase at 10 uM after 24 hrs by propidium iodide staining based flow cytometeric analysis (reference value: 39.5 +/- 1.1%); type: functional
SK-BR-3 [10] = test: Cell cycle arrest in human SKBR3 cells assessed as accumulation at G1 phase at 5 uM after 24 hrs by propidium iodide staining based flow cytometeric analysis (reference value: 39.5 +/- 1.1%); type: functional
SK-BR-3 [11] = test: Cell cycle arrest in human SKBR3 cells assessed as accumulation at subG1 phase at 50 uM after 48 hrs by propidium iodide staining based flow cytometeric analysis (reference value: 2.1 +/- 0.2%); type: functional
SK-BR-3 [12] = test: Cell cycle arrest in human SKBR3 cells assessed as accumulation at subG1 phase at 10 uM after 48 hrs by propidium iodide staining based flow cytometeric analysis (reference value: 2.1 +/- 0.2%); type: functional
SK-BR-3 [13] = test: Cell cycle arrest in human SKBR3 cells assessed as accumulation at subG1 phase at 5 uM after 48 hrs by propidium iodide staining based flow cytometeric analysis (reference value: 2.1 +/- 0.2%); type: functional
SK-BR-3 [14] = test: Cell cycle arrest in human SKBR3 cells assessed as accumulation at subG1 phase at 50 uM after 24 hrs by propidium iodide staining based flow cytometeric analysis (reference value: 39 +/- 1.1%); type: functional
SK-BR-3 [15] = test: Cell cycle arrest in human SKBR3 cells assessed as accumulation at subG1 phase at 10 uM after 24 hrs by propidium iodide staining based flow cytometeric analysis (reference value: 39 +/- 1.1%); type: functional
SK-BR-3 [16] = test: Cell cycle arrest in human SKBR3 cells assessed as accumulation at subG1 phase at 5 uM after 24 hrs by propidium iodide staining based flow cytometeric analysis (reference value: 39 +/- 1.1%); type: functional
WI-38 = test: Antiproliferative activity against human WI38 cells after 72 hrs by MTT assay; type: cell-based; settings: Homo sapiens, WI-38, 72 h
How it was run: (§1)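 Monolayer cells in DMEM with 10% FBS, 2 mM L-glutamine, penicillin and streptomycin at 37 °C, 5% CO2. Seeded at 3000-6000 cells/well by doubling time on day 0. Five 10-fold dilutions (0.01–100 µM) were added and incubated 72 h. MTT read-out, converted to percentage growth. IC50 by linear regression between bracketing concentrations. Quadruplicate points, three independent experiments, ANOVA/Tukey p<0.05.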

MIA PaCa-2 [17] = test: Antiproliferative activity against human MIAPaCa2 cells after 72 hrs by MTT assay; type: functional, cell-based; settings: Homo sapiens, MIA PaCa-2, 72 h; how it was run: as §1
SW-620 [18] = test: Antiproliferative activity against human SW620 cells after 72 hrs by MTT assay; type: functional, cell-based; settings: Homo sapiens, SW-620, 72 h; how it was run: as §1
HEp-2 [19] = test: Antiproliferative activity against human Hep2 cells after 72 hrs by MTT assay; type: functional, cell-based; settings: Homo sapiens, HEp-2, 72 h; how it was run: as §1
SK-BR-3 [20] = test: Antiproliferative activity against human SKBR3 cells after 72 hrs by MTT assay; type: functional, cell-based; settings: Homo sapiens, SK-BR-3, 72 h; how it was run: as §1
MCF7 [21] = test: Antiproliferative activity against human MCF7 cells after 72 hrs by MTT assay; type: functional, cell-based; settings: Homo sapiens, MCF7, 72 h; how it was run: as §1
HeLa [22] = test: Antiproliferative activity against human HeLa cells after 72 hrs by MTT assay; type: functional, cell-based; settings: Homo sapiens, HeLa, 72 h; how it was run: as §1
SK-BR-3 [23] = test: Cell cycle arrest in human SKBR3 cells assessed as accumulation at S phase at 10 uM after 48 hrs by propidium iodide staining based flow cytometeric analysis (reference value: 40.6 +/- 4.9%); type: functional
SK-BR-3 [24] = test: Cell cycle arrest in human SKBR3 cells assessed as accumulation at S phase at 50 uM after 48 hrs by propidium iodide staining based flow cytometeric analysis (reference value: 40.6 +/- 4.9%); type: functional
SK-BR-3 [25] = test: Cell cycle arrest in human SKBR3 cells assessed as accumulation at G2/M phase at 5 uM after 24 hrs by propidium iodide staining based flow cytometeric analysis (reference value: 20.6 +/- 2.1%); type: functional
SK-BR-3 [26] = test: Cell cycle arrest in human SKBR3 cells assessed as accumulation at G2/M phase at 10 uM after 24 hrs by propidium iodide staining based flow cytometeric analysis (reference value: 20.6 +/- 2.1%); type: functional
SK-BR-3 [27] = test: Cell cycle arrest in human SKBR3 cells assessed as accumulation at G2/M phase at 50 uM after 24 hrs by propidium iodide staining based flow cytometeric analysis (reference value: 20.6 +/- 2.1%); type: functional
SK-BR-3 [28] = test: Cell cycle arrest in human SKBR3 cells assessed as accumulation at G2/M phase at 5 uM after 48 hrs by propidium iodide staining based flow cytometeric analysis (reference value: 34.7 +/- 3.3%); type: functional
SK-BR-3 [29] = test: Cell cycle arrest in human SKBR3 cells assessed as accumulation at G2/M phase at 10 uM after 48 hrs by propidium iodide staining based flow cytometeric analysis (reference value: 34.7 +/- 3.3%); type: functional
SK-BR-3 [30] = test: Cell cycle arrest in human SKBR3 cells assessed as accumulation at G2/M phase at 50 uM after 48 hrs by propidium iodide staining based flow cytometeric analysis (reference value: 34.7 +/- 3.3%); type: functional
SW-620 [31] = test: Cytostatic activity against human SW620 cells at 1 to 10 uM after 72 hrs by MTT assay; type: functional, cell-based
How it was run: (§2)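 Monolayers in DMEM with 10% FBS, 2 mM L-glutamine, penicillin and streptomycin (37 °C, 5% CO2) were seeded at 3000–6000 cells/well on day 0. Five 10-fold dilutions (0.01–100 µM) were added, followed by 72-h incubation and MTT read-out. Absorbances were converted to percentage growth by the NIH formulae. Each point was run in quadruplicate in three experiments; ANOVA with Tukey test.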

MIA PaCa-2 [32] = test: Cytostatic activity against human MIAPaCa2 cells at 1 to 10 uM after 72 hrs by MTT assay; type: functional, cell-based; how it was run: as §2
SK-BR-3 [33] = test: Cytostatic activity against human SKBR3 cells at 1 to 10 uM after 72 hrs by MTT assay; type: functional, cell-based; how it was run: as §2
HEp-2 [34] = test: Cytostatic activity against human Hep2 cells at 1 to 10 uM after 72 hrs by MTT assay; type: functional, cell-based; how it was run: as §2
MCF7 [35] = test: Cytostatic activity against human MCF7 cells at 1 to 10 uM after 72 hrs by MTT assay; type: functional, cell-based; how it was run: as §2
HeLa [36] = test: Cytostatic activity against human HeLa cells at 1 to 10 uM after 72 hrs by MTT assay; type: functional, cell-based; how it was run: as §2
Nucleic Acid [37] = test: Binding affinity to calf thymus DNA assessed as change in melting temperature at compound to polynucleotide ratio of 0.5 by UV-VIS spectroscopic analysis; type: nucleic-acid assay; settings: Bos taurus
How it was run: (§3)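 ct-DNA alone or with compound at set r = [compound]/[polynucleotide], in cacodylate buffer pH 7.0, I = 0.05 mol dm^-3. Absorbance at 260 nm followed against temperature, ligand absorbance subtracted, curves normalized. Tm is the transition midpoint, from the first-derivative maximum or by tangent method. ΔTm = Tm(complex) − Tm(free DNA), mean of ≥2 runs, error ±0.5 °C.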

Nucleic Acid [38] = test: Binding affinity to calf thymus DNA assessed as change in melting temperature at compound to polynucleotide ratio of 0.3 by UV-VIS spectroscopic analysis; type: nucleic-acid assay; settings: Bos taurus; how it was run: as §3
Nucleic Acid [39] = test: Binding affinity to calf thymus DNA assessed as change in melting temperature at compound to polynucleotide ratio of 0.2 by UV-VIS spectroscopic analysis; type: nucleic-acid assay; settings: Bos taurus; how it was run: as §3
Nucleic Acid [40] = test: Binding affinity to calf thymus DNA assessed as change in melting temperature at compound to polynucleotide ratio of 0.1 by UV-VIS spectroscopic analysis; type: nucleic-acid assay; settings: Bos taurus; how it was run: as §3
Nucleic Acid [41] = test: Binding affinity to calf thymus DNA assessed as hypochromic changes at 330 nm wavelength by UV-Vis spectrophotometric titrations; type: nucleic-acid assay; settings: Bos taurus
How it was run: (§4)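 UV/Vis titration: aliquots of ct-DNA (concentration as phosphate) added to compound solution in sodium cacodylate buffer pH 7.0, I = 0.05 mol dm^-3, 1 cm quartz cuvettes. Hypochromism followed at band maxima. Compound absorbance linear up to 2.0 × 10^-5 mol dm^-3. Binding data fitted by the Scatchard equation.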

Nucleic Acid [42] = test: Binding affinity to calf thymus DNA assessed as hypochromic changes at 343 nm wavelength by UV-Vis spectrophotometric titrations; type: nucleic-acid assay; settings: Bos taurus; how it was run: as §4
Nucleic Acid [43] = test: Binding affinity to calf thymus DNA assessed as appearance of weak, negative induced CD band at > 300 nm wavelength by circular dichroism spectroscopy; type: nucleic-acid assay; settings: Bos taurus
How it was run: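 CD spectra of ct-DNA (1.0 × 10^-5 mol dm^-3, as phosphate) titrated with compound at 25 °C. Sodium cacodylate buffer pH 7.0, I = 0.05 mol dm^-3, 1 cm quartz cuvette. DNA band (~274–275 nm) and induced bands above 300 nm followed versus r = [compound]/[ct-DNA].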

Nucleic Acid [44] = test: Binding affinity to calf thymus DNA assessed as UV/Vis spectral change at compound to DNA ratio of 0.24 by UV/Vis titrations; settings: Bos taurus

- IC50 (MIA PaCa-2 [17]): 48.2 µM
- IC50 (SW-620 [18]): 34.8 µM
- IC50 (SK-BR-3 [20]): 2.94 µM
- IC50 (MCF7 [21]): 72.4 µM
- IC50 (HeLa [22]): 43.4 µM
SMILES: Nc1ccc2c(ccc3nc4ncccc4n32)c1 [listing 1 of 2 here]
- Activity (SK-BR-3 [1]): 59.8%
- Activity (SK-BR-3 [2]): 48.1%
- Activity (SK-BR-3 [3]): 34.5%
- Activity (SK-BR-3 [4]): 35.1%
- Activity (SK-BR-3 [5]): 19.9%
- Activity (SK-BR-3 [6]): 20.9%
- Activity (SK-BR-3 [7]): 24.4%
- Activity (SK-BR-3 [8]): 33.2%
- Activity (SK-BR-3 [9]): 39.4%
- Activity (SK-BR-3 [10]): 47.1%
- Activity (SK-BR-3 [11]): 3.1%
- Activity (SK-BR-3 [12]): 5.5%
- Activity (SK-BR-3 [13]): 1.9%
- Activity (SK-BR-3 [14]): 50.2%
- Activity (SK-BR-3 [15]): 45.8%
- Activity (SK-BR-3 [16]): 35.7%
- IC50 (WI-38): > 100 µM
- IC50 (HEp-2 [19]): 39.2 µM
- Activity (SK-BR-3 [23]): 64.2%
- Activity (SK-BR-3 [24]): 47.6%
- Activity (SK-BR-3 [25]): 17.7%
- Activity (SK-BR-3 [26]): 26.1%
- Activity (SK-BR-3 [27]): 18.7%
- Activity (SK-BR-3 [28]): 15.8%
- Activity (SK-BR-3 [29]): 14.8%
- Activity (SK-BR-3 [30]): 32.5%

- ΔTm (Nucleic Acid [37]): 1.3 °C
- ΔTm (Nucleic Acid [38]): 0.2 °C
- ΔTm (Nucleic Acid [39]): 1.4 °C
- ΔTm (Nucleic Acid [40]): 0.7 °C
- Activity (Nucleic Acid [41]): 26%
- Activity (Nucleic Acid [42]): 18%
- Activity (Nucleic Acid [43]): inactive
- log Ks (Nucleic Acid [44]): 4.6
SMILES: Nc1ccc2c(ccc3nc4ncccc4n32)c1 [listing 2 of 2 here]
- Activity (SW-620 [31]): Active
- Activity (MIA PaCa-2 [32]): Active
- Activity (SK-BR-3 [33]): Active
- Activity (HEp-2 [34]): Active
- Activity (MCF7 [35]): Active
- Activity (HeLa [36]): Active
